Reference: ChEMBL document CHEMBL4689842, “EUbOPEN Chemogenomics Library wave 1” (2021)

System: U2OS
Assay: Multiplex assay against U2OS
Type: toxicity, cell-based
Conditions: human
Method in brief: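 Phenotypes for tubulin, mitochondrial mass and membrane permeability are expressed as per cents of healthy-nucleus cells. Cells were stained live at seeding with Hoechst33342, BioTracker Green Microtubule Cytoskeleton Dye, MitoTracker Red and Annexin V Alexa Fluor 680, then imaged after compound addition on a CQ1 microscope at 37°C and 5% CO2. Machine-learning gating in CellPathfinder separated Hoechst high-intensity objects from normal cells, divided normal cells by nuclear state (healthy, pyknosed, fragmented) and divided pyknosed cells into mitotic or apoptotic.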

[1] = 12 h, 1 µM, compound concentration 1 uM, replicate 1
[2] = 12 h, 1 µM, compound concentration 1 uM, replicate 2
[3] = 12 h, 10 µM, compound concentration 10 uM, replicate 1
[4] = 12 h, 10 µM, compound concentration 10 uM, replicate 2
[5] = 24 h, 1 µM, compound concentration 1 uM, replicate 1
[6] = 24 h, 1 µM, compound concentration 1 uM, replicate 2
[7] = 24 h, 10 µM, compound concentration 10 uM, replicate 1
[8] = 24 h, 10 µM, compound concentration 10 uM, replicate 2
[9] = 48 h, 1 µM, compound concentration 1 uM, replicate 1
[10] = 48 h, 1 µM, compound concentration 1 uM, replicate 2
[11] = 48 h, 10 µM, compound concentration 10 uM, replicate 1
[12] = 48 h, 10 µM, compound concentration 10 uM, replicate 2

## CC[C@H](C)C(=O)O[C@H]1C[C@@H](C)C=C2C=C[C@H](C)[C@H](CC[C@@H]3C[C@@H](O)CC(=O)O3)[C@H]21 [LOVASTATIN]
[1]
  Population Apoptotic (%): 21%
  Population Fragmented Nuclei (%): 13%
  Population Healthy Nuclei (%): 76%
  Population Hoechst High Intensity Objects (%): 12%
  Population Membrane Permeable-Phenotype (%): 7%
  Population Mitochondria Different-Phenotype (%): 5%
  Population Mitotic Cells (%): 78%
  Population Normal (%): 87%
  Population Pyknosed Nuclei (%): 9%
  Population Tubulin-Different-Phenotype (%): 13%
  Total Cell Count: 140
[2]
  Population Apoptotic (%): 25%
  Population Fragmented Nuclei (%): 22%
  Population Healthy Nuclei (%): 68%
  Population Hoechst High Intensity Objects (%): 11%
  Population Membrane Permeable-Phenotype (%): 3%
  Population Mitochondria Different-Phenotype (%): 6%
  Population Mitotic Cells (%): 75%
  Population Normal (%): 88%
  Population Pyknosed Nuclei (%): 8%
  Population Tubulin-Different-Phenotype (%): 3%
  Total Cell Count: 87
[3]
  Population Apoptotic (%): 31%
  Population Fragmented Nuclei (%): 20%
  Population Healthy Nuclei (%): 68%
  Population Hoechst High Intensity Objects (%): 10%
  Population Membrane Permeable-Phenotype (%): 9%
  Population Mitochondria Different-Phenotype (%): 14%
  Population Mitotic Cells (%): 68%
  Population Normal (%): 89%
  Population Pyknosed Nuclei (%): 11%
  Population Tubulin-Different-Phenotype (%): 12%
  Total Cell Count: 163
[4]
  Population Apoptotic (%): 100%
  Population Fragmented Nuclei (%): 4%
  Population Healthy Nuclei (%): 90%
  Population Hoechst High Intensity Objects (%): 8%
  Population Membrane Permeable-Phenotype (%): 10%
  Population Mitochondria Different-Phenotype (%): 12%
  Population Mitotic Cells (%): 0%
  Population Normal (%): 91%
  Population Pyknosed Nuclei (%): 4%
  Population Tubulin-Different-Phenotype (%): 20%
  Total Cell Count: 54
[5]
  Population Apoptotic (%): 18%
  Population Fragmented Nuclei (%): 6%
  Population Healthy Nuclei (%): 84%
  Population Hoechst High Intensity Objects (%): 7%
  Population Membrane Permeable-Phenotype (%): 6%
  Population Mitochondria Different-Phenotype (%): 8%
  Population Mitotic Cells (%): 81%
  Population Normal (%): 92%
  Population Pyknosed Nuclei (%): 8%
  Population Tubulin-Different-Phenotype (%): 14%
  Total Cell Count: 144
[6]
  Population Apoptotic (%): 40%
  Population Fragmented Nuclei (%): 22%
  Population Healthy Nuclei (%): 70%
  Population Hoechst High Intensity Objects (%): 9%
  Population Membrane Permeable-Phenotype (%): 0%
  Population Mitochondria Different-Phenotype (%): 4%
  Population Mitotic Cells (%): 60%
  Population Normal (%): 90%
  Population Pyknosed Nuclei (%): 7%
  Population Tubulin-Different-Phenotype (%): 4%
  Total Cell Count: 93
[7]
  Population Apoptotic (%): 25%
  Population Fragmented Nuclei (%): 13%
  Population Healthy Nuclei (%): 76%
  Population Hoechst High Intensity Objects (%): 6%
  Population Membrane Permeable-Phenotype (%): 8%
  Population Mitochondria Different-Phenotype (%): 7%
  Population Mitotic Cells (%): 75%
  Population Normal (%): 93%
  Population Pyknosed Nuclei (%): 9%
  Population Tubulin-Different-Phenotype (%): 9%
  Total Cell Count: 204
[8]
  Population Apoptotic (%): 28%
  Population Fragmented Nuclei (%): 8%
  Population Healthy Nuclei (%): 79%
  Population Hoechst High Intensity Objects (%): 7%
  Population Mitochondria Different-Phenotype (%): 4%
  Population Mitotic Cells (%): 71%
  Population Normal (%): 92%
  Population Pyknosed Nuclei (%): 11%
  Population Tubulin-Different-Phenotype (%): 23%
  Total Cell Count: 74
[9]
  Population Apoptotic (%): 41%
  Population Fragmented Nuclei (%): 4%
  Population Healthy Nuclei (%): 89%
  Population Hoechst High Intensity Objects (%): 3%
  Population Membrane Permeable-Phenotype (%): 4%
  Population Mitochondria Different-Phenotype (%): 8%
  Population Mitotic Cells (%): 58%
  Population Normal (%): 96%
  Population Pyknosed Nuclei (%): 5%
  Population Tubulin-Different-Phenotype (%): 11%
  Total Cell Count: 129
[10]
  Population Apoptotic (%): 0%
  Population Fragmented Nuclei (%): 10%
  Population Healthy Nuclei (%): 87%
  Population Hoechst High Intensity Objects (%): 7%
  Population Membrane Permeable-Phenotype (%): 1%
  Population Mitochondria Different-Phenotype (%): 5%
  Population Mitotic Cells (%): 100%
  Population Normal (%): 92%
  Population Pyknosed Nuclei (%): 2%
  Population Tubulin-Different-Phenotype (%): 7%
  Total Cell Count: 89
[11]
  Population Apoptotic (%): 40%
  Population Fragmented Nuclei (%): 12%
  Population Healthy Nuclei (%): 78%
  Population Hoechst High Intensity Objects (%): 4%
  Population Membrane Permeable-Phenotype (%): 3%
  Population Mitochondria Different-Phenotype (%): 5%
  Population Mitotic Cells (%): 60%
  Population Normal (%): 95%
  Population Pyknosed Nuclei (%): 8%
  Population Tubulin-Different-Phenotype (%): 4%
  Total Cell Count: 300
[12]
  Population Apoptotic (%): 33%
  Population Fragmented Nuclei (%): 3%
  Population Healthy Nuclei (%): 89%
  Population Hoechst High Intensity Objects (%): 7%
  Population Membrane Permeable-Phenotype (%): 6%
  Population Mitochondria Different-Phenotype (%): 6%
  Population Mitotic Cells (%): 66%
  Population Normal (%): 92%
  Population Pyknosed Nuclei (%): 7%
  Population Tubulin-Different-Phenotype (%): 21%
  Total Cell Count: 96
